Source: PubChem BioAssay
Most compounds without a hit are left out; they make up all but 2.6% or so of the library.
miR122 inh = blocks miR-122 activity in Huh7 sensor cells; Huh7 miR-122 Renilla luciferase sensor, 48 h; neutral wells = 0, positive control = 100; activation (reporter increase), % at 12.5 µM; actives 0.3% (n = 340,000); AID 602342;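 active = mean replicate activation score at least 90 and every replicate individually at or above 90; inconclusive = only one of the two criteria met; inactive = neither criterion met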;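 also: higher luciferase means less miR-122 activity so hits act as miR-122 inhibitors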
S100A4 MyoIIA = blocks human S100A4 binding to myosin IIA peptide; P26447; S100A4/TAMRA-MyoIIA peptide fluorescence polarization; inhibition, % at 10.7 µM; actives 0.14% (n = 360,000); AID 652163;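 active = mean inhibition of at least 70% across replicates, with every replicate also reaching that level; inconclusive = mean inhibition reaches 70% but some replicates fall short; inactive = mean inhibition below 70%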
Target sequence (P26447 whole entry, looked up): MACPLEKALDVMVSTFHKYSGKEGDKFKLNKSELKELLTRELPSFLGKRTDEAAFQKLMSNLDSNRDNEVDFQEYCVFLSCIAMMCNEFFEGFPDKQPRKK
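assay system = human S100A4 monomer with TAMRA-labelled myosin IIA peptide | also added = labelled myosin peptide probe, 5 nM | incubation = 5 min between mix addition and reading | control set = DMSO and TFP controls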
Vif inh = inhibitors of HIV Vif; HEK293T cells, Vif self-association by quenched fluorescence, imaging, 24 h; inhibition, % at 7.49 µM; actives 0.35% (n = 340,000); AID 602346; in the data active = inhibition above about 50%, passing the limit was not always enough; inconclusive = no clear call, values can overlap the other calls; inactive = below about 31%
Ecoli rRNA inh = selective bacterial rRNA inhibition in E. coli; E. coli WT GFP vs humanized-ribosome RFP mutants, fluorescence, 24 h; active compounds read low; DMSO median 0, no signal -100; GFP signal change (wild-type ribosome), % (concentration not given with the values); actives 1.6% (n = 350,000); AID 720706;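 active = significant combined selectivity score with lowered wild-type GFP, culture density cut under 30%, mutant RFP and density less affected; inactive = any of these conditions unmet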
FN deposition inh = fibronectin deposition inhibition; AH1F fibroblasts, Alexa488-fibronectin deposition fluorescence, overnight; inhibition, % at 12.6 µM; actives 0.086% (n = 350,000);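 active = mean inhibition across replicates of 30% or more, regardless of how many single replicates reach that level; inconclusive = mean under 30% yet at least half of replicates reach 30%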;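 also: positive control wells lacked labelled fibronectin entirely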
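Material: AH1F fibroblast monolayer depositing Alexa488-labelled fibronectin into matrix | Input: 10000 AH1F cells/well | Medium: DMEM plus 2% serum, read in PBS | Reagent: Alexa488-fibronectin, 24 nM final in well | Compound dosing: One dose per compound, pinned | Schedule: 1 h adhesion, overnight exposure | Measured by: Fluorescence at 485 nm excitation, 525 nm emission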
HIV Env fusion = blocks HIV Env-driven cell-cell fusion. HeLa-JRFL Env/CEM21 cell fusion, luciferase. inhibition, % at 12.3 µM. actives 1.1% (n = 360,000). AID 651610;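 active = mean replicate inhibition score of at least 50 and every replicate individually at or above 50; inconclusive = only one of the two criteria met; inactive = mean below 50 and not all replicates reaching 50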;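 also: 0% = plate neutral controls and 100% = maraviroc near 300 nM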
* hit, by the source's call; i = inactive; ? = inconclusive; / = no result shown; + = active, no number; [ ] = dose if it differs, or a comment.

SMILES	miR122 inh	S100A4 MyoIIA	Vif inh	Ecoli rRNA inh	FN deposition inh	HIV Env fusion
COC(=O)C1=NN(C(=O)c2cccc(Cl)c2)C(O)(C(C)(C)C)C1 (stereo unspecified)	3	/	1	/	-2	/
C=CCSc1cc(C)nc2c(-c3ccc(Cl)cc3)c(C)nn12	0	12	-1	-51	/	/
O=C(N[C@@H]1CC[C@@H](CCNC(=O)C2CCCCC2)O[C@H]1CO)c1ccncc1	/	7	/	1	-13	17[16.7 µM]
CCN(CC)S(=O)(=O)c1cc(NC(=O)C(C)N2CCN(c3ccccn3)CC2)ccc1C (stereo unspecified)	-3	-5	-11	-20*	0	-9
Cc1ccc(S(=O)(=O)N[C@H]2CC[C@H](CCn3cc(-c4cccc(F)c4)nn3)O[C@@H]2CO)cc1	/	-1	/	-6	8	22[16.7 µM]
CCCn1c(C2CCCN2c2nc(C)cs2)nc2cc(Cl)c(Cl)cc21 (stereo unspecified)	/	-2	0	0	-11	70*
Cc1ccc(C)c(NC(=S)N/N=C2\CCc3ccccc32)c1	0	-2	-4	-24*	-1	7
COc1ccc(S(=O)(=O)N(C)C[C@@H]2Oc3c(NC(=O)Nc4c(C)noc4C)cccc3C(=O)N([C@H](C)CO)C[C@@H]2C)cc1	5[16.7 µM]	/	/	0	-2	-28[16.7 µM]
c1ccc(CSc2nccc(-c3ccco3)n2)cc1	-5	-3	0	-36*	4	26
COc1ccc(-c2cn(CC[C@H]3CC[C@@H](NC(=O)NC(C)C)[C@@H](CO)O3)nn2)cc1	/	5	/	1	1	15[16.7 µM]
O=C(CSc1ccc(-c2ccc(Cl)cc2)nn1)N1CCCc2ccccc21	-7	-5	3	-20	-8	13
Cc1noc(C)c1S(=O)(=O)N(C)C[C@@H]1Oc2c(NC(=O)c3cnccn3)cccc2C(=O)N([C@@H](C)CO)C[C@@H]1C	166*[16.7 µM]	6	/	-4	5	1[16.7 µM]
N#Cc1c(C(F)(F)F)cc(-c2ccco2)nc1SCc1ccncc1	5	/	+	/	/	-126
COc1cc(CC(=O)OCC(=O)Nc2ccc(N3CCOCC3)cc2)cc(OC)c1OC	-1	-1	-1	10	1	-1
CCOC(=O)c1sc(NC(=O)CCSC)nc1C	-6	/	-13	/	/	-1
COc1ccccc1C=NNC(=O)c1ccccc1OCCOc1ccccc1	14	-2	-10	-31*	-6	9
O=C(C[C@@H]1C[C@H]2c3cc(NC(=O)Nc4ccc(F)cc4)ccc3O[C@H]2[C@H](CO)O1)NCC1CC1	-3[16.7 µM]	/	/	-2	-2	95*[16.7 µM]
COCC#Cc1ccc2c(c1)O[C@H](CN(C)CC1CCOCC1)[C@@H](C)CN([C@@H](C)CO)S2(=O)=O	-7[16.7 µM]	3	/	-3	/	-23[16.7 µM]
COc1ccccc1NC(=O)CN(c1ccc(C23CC4CC(CC(C4)C2)C3)cc1)S(C)(=O)=O	-4	/	/	/	-11	104*
C=CCN(C(=O)c1csnn1)C(C(=O)NC1CCCC1)c1c(F)cccc1Cl (stereo unspecified)	2	-1	-4	-21*	5	0
CN1C(=O)c2cc(NC(=O)Cc3ccccc3)ccc2OC[C@@H]2O[C@H](CC(=O)NCc3ccc(Cl)cc3)CC[C@@H]21	293*[16.7 µM]	/	/	-2	-18	24[16.7 µM]
N#Cc1c2n(c3c(=O)n(Cc4ccccc4)cnc13)CCCC2	-7	-2	5	-25*	/	/
Cc1n[nH]c(C)c1S(=O)(=O)N1CCC(C(=O)N2CCn3c2nc2ccccc23)CC1	-1	-1	11	-23*	/	/
N#CC(Cc1cccc(CC(C#N)(c2ccccc2)c2ccccc2)c1)(c1ccccc1)c1ccccc1	-1	-1	-13	8	2	57*
C[C@H]1CN([C@@H](C)CO)S(=O)(=O)c2ccc(-c3cncnc3)cc2O[C@H]1CN(C)C(=O)Cc1ccccc1	-2[16.7 µM]	8	/	-2	/	-9[16.7 µM]
SMILES	miR122 inh	S100A4 MyoIIA	Vif inh	Ecoli rRNA inh	FN deposition inh	HIV Env fusion
O=C(C[n+]1cc(-c2ccc(Cl)c(Cl)c2)n2c1CCC2)OCc1ccccc1	-5	8	-8	-14*	2	26
O=S(=O)(NCC(Nc1ccccc1)c1ccccc1)c1ccc(Cl)cc1 (stereo unspecified)	18	/	?	/	-7	98*
N#Cc1ccc(-c2ccc3c(c2)[C@@H]2[C@@H](CCN2S(=O)(=O)c2cccc(F)c2)[C@@H](CO)N3)cc1	-3[16.7 µM]	0	/	-2	35*	/
CCOC(=O)N1CCN(c2ncnc3c2[nH]c2ccc(F)cc23)CC1	-10	/	/	/	-2	64*
CN(C(=O)CN1C(=O)NC2(CCc3ccccc32)C1=O)C1CCS(=O)(=O)C1 (stereo unspecified)	0	-3	-2	7	-11	-33
C[n+]1c2n(c3ccccc31)N=C(c1ccc(Cl)cc1)CS2	8	/	4	/	7	33
Cc1ccc(S(=O)(=O)CNC(=S)c2ccc3ccccc3c2)cc1	0	-1	-3	-24*	/	/
O=c1oc(=S)oc2c1[C@H](c1ccc(Cl)cc1)O[C@H](C1CC1)C2	/	-5	/	-43*	-4	1
Cc1ccc(-c2ccc3c(c2)O[C@@H](CN(C)C(=O)C2CCCCC2)[C@H](C)CN([C@@H](C)CO)S3(=O)=O)cc1	18[16.7 µM]	/	/	-3	-1	-15[16.7 µM]
Cc1cccc(N2C(=O)CN(Cc3ccccc3)C2=S)c1	-2	1	17	-14*	6	7
O=C(NCCc1ccccc1)c1ccc2c(c1)N(Cc1ccccc1)C(=O)CS2=O (stereo unspecified)	8	-3	-7	-15	-9	-22
Oc1cccc2c3c(oc12)CCCC3	-4	0	70*	-12	-1	-15
O=C1CC(N2CCN(Cc3ccccc3)CC2)C(=O)N1 (stereo unspecified)	/	-4	1	10	10	2
CCCNC(=O)N1CC2(C1)[C@@H](c1ccccc1)[C@@H](CO)N2C(=O)C1CCCC1	/	5	/	1	0	/
COc1ccc(CN(C)C[C@@H]2Oc3ccc(NC(=O)CCC(F)(F)F)cc3CC(=O)N([C@@H](C)CO)C[C@@H]2C)cc1	5[16.7 µM]	4	/	0	/	-6[16.7 µM]
Clc1ccc(CN(CC2CCCO2)C(c2cccs2)c2nnnn2C2CCCC2)cc1 (stereo unspecified)	23	/	-8	/	8	117*
O=c1cc(O)c(-c2ccc(Cl)c(Cl)c2)c(Cl)[nH]1	-1	-9	4	-27*	/	-2
CCOc1ccc(Cl)cc1CSc1ncn[nH]1	8	-12	-10	-22*	1	2
CCCCCCCCN1C(=O)[C@@H](CC(=O)NCc2cccs2)C[C@@]2(C(=O)OC)C1=C[C@H](C(C)(C)C)O[C@@H]2C	/	2	/	0	13	?
O=C(C[C@H]1CC[C@H](NC(=O)c2cccnc2)[C@H](CO)O1)NCCN1CCCCC1	/	19	/	0	-3	17[16.7 µM]
